These results are taken from ChEMBL document CHEMBL1149771, “Antimicrobial studies of 2,4-dichloro-5-fluorophenyl containing oxadiazoles” (2008).

Molecules are shown by their SMILES. Converted amounts (≈) assume the structure as drawn.

Type in all cases: functional
Experiment [1] has as its system Staphylococcus aureus. Nature of the experiment: Antibacterial activity against Staphylococcus aureus ATCC 25923 at 35 degC after 18 to 24 hrs. The method in brief: (§1)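 Bactericidal endpoint (MBC) taken from the broth-dilution MIC tubes. 0.1 ml from each tube was spread on agar plates and c.f.u. counted after 18–24 h. MBC was the lowest concentration completely killing the bacteria.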

Experiment [2] has as its system Candida albicans. Nature of the experiment: Antifungal activity against Candida albicans at 35 degC after 48 hrs. In short, it runs like this:
(§2)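 Fungicidal endpoint (MFC). 0.1 ml from each broth-dilution tube was spread on agar plates and c.f.u. counted after 48 h at 35 °C. MFC was the lowest concentration killing 99.9% of the inoculum.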

Experiment [3] concerns Klebsiella pneumoniae. Briefly: Antibacterial activity against Klebsiella pneumoniae ATCC 25922 at 37 degC after 24 hrs by disc diffusion method. The method in brief:
(§3)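 Disc diffusion on nutrient agar. Plates were spread with 1–2 × […] c.f.u./ml inoculum (0.5 McFarland). Sterile 6.25 mm filter-paper discs were soaked in a known concentration of compound and placed on the agar. Plates were inverted and incubated 24 h at 37 °C. Inhibition zones (mm) were read against solvent and growth controls, with ciprofloxacin as reference.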
In general terms: A growth-free zone around the sample is the usual read-out of agar diffusion tests.

In experiment [4] the test system is Escherichia coli. Briefly: Antibacterial activity against Escherichia coli ATCC 25922 at 35 degC after 18 to 24 hrs. In short, it runs like this: as §1
Experiment [5] deals with Escherichia coli. Nature of the experiment: Antibacterial activity against Escherichia coli ATCC 25922 at 37 degC after 24 hrs by disc diffusion method. In short, it runs like this: as §3
The subject of experiment [6] is Talaromyces marneffei. Nature of the experiment: Antifungal activity against Penicillium marneffei at 37 degC after 3 to 4 days by agar […] method. The method in brief: (§4)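 Agar well diffusion for fungi, compounds in DMSO. Sabouraud agar was adjusted to pH 5.7 and lawned with a saline spore suspension (a loopful in 3 ml). Plates were dried 1 h at 37 °C, then wells were punched. Incubation was 3–4 days at 37 °C, with controls in triplicate. Inhibition zones were measured against controls, with griseofulvin as standard.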

Experiment [7] deals with Pseudomonas aeruginosa. Nature of the experiment: Antibacterial activity against Pseudomonas aeruginosa ATCC 27853 at 37 degC after 24 hrs by disc diffusion method. In short, it runs like this:
as §3

Experiment [8] has as its system Aspergillus fumigatus. Briefly: Antifungal activity against Aspergillus fumigatus at 35 degC after 48 hrs. The method in brief:
as §2

In experiment [9] the test system is Trichophyton mentagrophytes. Nature of the experiment: Antifungal activity against Trichophyton mentagrophytes at 35 degC after 48 hrs by broth dilution method. In short, it runs like this:
(§5)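 Fungal MIC by broth dilution. Two-fold serial dilutions of compound in nutrient broth were inoculated with about 1.6 × 10⁴–6 × 10⁴ c.f.u./ml. Incubation was 48 h at 35 °C. MIC was the lowest concentration arresting fungal growth.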

Experiment [10] relates to Trichophyton mentagrophytes. Nature of the experiment: Antifungal activity against Trichophyton mentagrophytes at 37 degC after 3 to 4 days by agar dilution method. The following applies: in the assay text read “agar diffusion method” for “agar dilution method”. The method in brief:
as §4
For orientation: In agar dilution, organisms are placed on agar that contains the substance at set levels.

Experiment [11] concerns Pseudomonas aeruginosa. Nature of the experiment: Antibacterial activity against Pseudomonas aeruginosa ATCC 27853 at 37 degC after 24 hrs by broth dilution method. Particulars: ATCC 27853, 24 h. In short, it runs like this:
(§6)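 Broth dilution MIC. Nutrient broth held two-fold serial dilutions of compound and was inoculated with about 5 × 10⁵ c.f.u. of actively dividing bacteria. Cultures ran 24 h at 37 °C, with growth checked visually and spectrophotometrically. MIC was the lowest concentration arresting growth. Ciprofloxacin was the standard.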
On the technique in general: Broth dilution looks for growth in wells or tubes with falling amounts of substance.

Experiment [12] concerns Talaromyces marneffei. Nature of the experiment: Antifungal activity against Penicillium marneffei at 35 degC after 48 hrs. The method in brief:
as §2

The test system of experiment [13] is Klebsiella pneumoniae. Nature of the experiment: Antibacterial activity against Klebsiella pneumoniae ATCC 25922 at 35 degC after 18 to 24 hrs. The following applies: recultured, in the assay text read “Klebsiella pneumoniae (recultured)” for “Klebsiella pneumoniae ATCC 25922”. The method in brief:
as §1

Experiment [14] concerns Aspergillus fumigatus. Briefly: Antifungal activity against Aspergillus fumigatus at 35 degC after 48 hrs by broth dilution method. The method in brief: as §5
In experiment [15] the test system is Trichophyton mentagrophytes. Nature of the experiment: Antifungal activity against Trichophyton mentagrophytes at 35 degC after 48 hrs. In short, it runs like this: as §2
The subject of experiment [16] is Escherichia coli. Nature of the experiment: Antibacterial activity against Escherichia coli ATCC 25922 at 37 degC after 24 hrs by broth dilution method. The following applies: ATCC 25922, 24 h. In short, it runs like this: as §6
Experiment [17] concerns Pseudomonas aeruginosa. Briefly: Antibacterial activity against Pseudomonas aeruginosa ATCC 27853 at 35 degC after 18 to 24 hrs. The method in brief:
as §1

The test system of experiment [18] is Talaromyces marneffei. Briefly: Antifungal activity against Penicillium marneffei at 35 degC after 48 hrs by broth dilution method. The method in brief:
as §5

Experiment [19] concerns Staphylococcus aureus. Briefly: Antibacterial activity against Staphylococcus aureus ATCC 25923 at 37 degC after 24 hrs by disc diffusion method. In short, it runs like this:
as §3

Experiment [20] deals with Candida albicans. Nature of the experiment: Antifungal activity against Candida albicans at 37 degC after 3 to 4 days by agar dilution method. Particulars: for Activity: in the assay text read “agar diffusion method” for “agar dilution method”. The method in brief:
as §4

For experiment [21], the system named is Klebsiella pneumoniae. Briefly: Antibacterial activity against Klebsiella pneumoniae ATCC 25922 at 37 degC after 24 hrs by broth dilution method. Particulars: recultured, in the assay text read “Klebsiella pneumoniae (recultured)” for “Klebsiella pneumoniae ATCC 25922”. The method in brief:
as §6

Experiment [22] has as its system Candida albicans. Nature of the experiment: Antifungal activity against Candida albicans at 35 degC after 48 hrs by broth dilution method. The method in brief:
as §5

Experiment [23] relates to Aspergillus fumigatus. Briefly: Antifungal activity against Aspergillus fumigatus at 37 degC after 3 to 4 days by agar […] method. In short, it runs like this: as §4
For experiment [24], the system named is Staphylococcus aureus. Briefly: Antibacterial activity against Staphylococcus aureus ATCC 25923 at 37 degC after 24 hrs by broth dilution method. Particulars: ATCC 25923, 24 h. The method in brief: as §6

By MBC is commonly meant the smallest concentration meeting the test's criterion for killing. A high value points to less potent killing. For orientation: MFC means the lowest tested concentration that kills the fungus rather than only halting it. A lower MFC goes with more potent killing. Broadly, the MIC is the lowest concentration found to suppress growth. As for `Cc1ccc(OCc2nnc(-c3cc(-c4cc(F)c(Cl)cc4Cl)nc4ccccc34)o2)cc1`, the MBC came out at 100 µg/mL (≈ 208 µM) in the experiment with Staphylococcus aureus [1], 50 µg/mL (≈ 104 µM) in the experiment with Escherichia coli [4], 25 µg/mL (≈ 52 µM) in the experiment on Klebsiella pneumoniae [13] and 50 µg/mL (≈ 104 µM) in the experiment with Pseudomonas aeruginosa [17]. The MFC against Candida albicans [2] was greater than 100 µg/mL; against Aspergillus fumigatus [8], greater than 100 µg/mL; in the experiment with Talaromyces marneffei [12], 25 µg/mL (≈ 52 µM); in [15], 6.25 µg/mL (≈ 13 µM). The “inhibition zone (IZ)” value worked out at 15 mm in the experiment on Klebsiella pneumoniae [3]; 10 mm in the experiment on Escherichia coli [5]; 15 mm in the experiment on Talaromyces marneffei [6]; 8 mm with Pseudomonas aeruginosa [7]; 17 mm in experiment [10]; 15 mm with Staphylococcus aureus [19]. Also, the MIC in [9] is 6.25 µg/mL (≈ 13 µM); against Pseudomonas aeruginosa [11], 25 µg/mL (≈ 52 µM); with Aspergillus fumigatus [14], greater than 100 µg/mL; against Escherichia coli [16], 25 µg/mL (≈ 52 µM); against Talaromyces marneffei [18] it was 12.5 µg/mL (≈ 26 µM); against Klebsiella pneumoniae [21], 12.5 µg/mL (≈ 26 µM). The MIC against Candida albicans [22] was greater than 100 µg/mL; in the experiment on Staphylococcus aureus [24], 12.5 µg/mL (≈ 26 µM). Further, the Activity in the experiment on Candida albicans [20] and in the experiment on Aspergillus fumigatus [23] was greater than 100 µg/mL each time.

On to `Cc1cc(OCc2nnc(-c3cc(F)c(Cl)cc3Cl)o2)ccc1Cl`, for which the MBC was 50 µg/mL (≈ 129 µM) with Staphylococcus aureus [1], 100 µg/mL (≈ 258 µM) with Escherichia coli [4], greater than 100 µg/mL against Klebsiella pneumoniae [13] and greater than 100 µg/mL in the experiment on Pseudomonas aeruginosa [17]. The MFC in the experiment with Candida albicans [2] is greater than 100 µg/mL; against Aspergillus fumigatus [8], 50 µg/mL (≈ 129 µM); in the experiment on Talaromyces marneffei [12] it was 50 µg/mL (≈ 129 µM); in experiment [15], greater than 100 µg/mL. Besides, the “inhibition zone (IZ)” value was determined as 12 mm with Klebsiella pneumoniae [3]; 15 mm in the experiment with Escherichia coli [5]; 10 mm with Talaromyces marneffei [6]; 10 mm in the experiment with Staphylococcus aureus [19]; 8 mm in the experiment on Aspergillus fumigatus [23]. Besides, the Activity (in the experiment with Pseudomonas aeruginosa [7]; in experiment [10]; with Candida albicans [20]) was greater than 100 µg/mL throughout. Further, the MIC in experiment [9] was greater than 100 µg/mL; with Pseudomonas aeruginosa [11], greater than 100 µg/mL; against Aspergillus fumigatus [14] it was 25 µg/mL (≈ 64.5 µM); against Escherichia coli [16], 12.5 µg/mL (≈ 32.2 µM); with Talaromyces marneffei [18] it was 25 µg/mL (≈ 64.5 µM); against Klebsiella pneumoniae [21], greater than 100 µg/mL. Also, the figures for the MIC in the experiment on Candida albicans [22] and against Staphylococcus aureus [24] were greater than 100 µg/mL and 25 µg/mL (≈ 64.5 µM), respectively.

Turning to `Fc1cc(-c2cc(-c3nnc(COc4ccccc4Cl)o3)c3ccccc3n2)c(Cl)cc1Cl`, the MBC against Staphylococcus aureus [1] is greater than 100 µg/mL; against Escherichia coli [4] it was 50 µg/mL (≈ 99.9 µM); with Klebsiella pneumoniae [13], 100 µg/mL (≈ 200 µM); with Pseudomonas aeruginosa [17], 50 µg/mL (≈ 99.9 µM). The MFC with Candida albicans [2] was 12.5 µg/mL (≈ 25 µM); in the experiment with Aspergillus fumigatus [8], greater than 100 µg/mL; against Talaromyces marneffei [12], 25 µg/mL (≈ 49.9 µM); in experiment [15], greater than 100 µg/mL. The Activity (in the experiment on Klebsiella pneumoniae [3]; in experiment [10]; with Staphylococcus aureus [19]; with Aspergillus fumigatus [23]) was greater than 100 µg/mL each time. The “inhibition zone (IZ)” value in the experiment on Escherichia coli [5] amounted to 20 mm; in the experiment with Talaromyces marneffei [6], 12 mm; in the experiment on Pseudomonas aeruginosa [7], 22 mm; in the experiment with Candida albicans [20] it was 20 mm. Further, the MIC is greater than 100 µg/mL in [9]; 25 µg/mL (≈ 49.9 µM) with Pseudomonas aeruginosa [11]; greater than 100 µg/mL in the experiment with Aspergillus fumigatus [14]; 6.25 µg/mL (≈ 12.5 µM) with Escherichia coli [16]; 12.5 µg/mL (≈ 25 µM) against Talaromyces marneffei [18]; 25 µg/mL (≈ 49.9 µM) against Klebsiella pneumoniae [21]. Also, the MIC against Candida albicans [22] was 6.25 µg/mL (≈ 12.5 µM); against Staphylococcus aureus [24], greater than 100 µg/mL.
